In assay [1] the target is T1, Non-lysosomal glucosylceramidase (Mus musculus) (UniProt Q69ZF3).
T1 sequence (whole entry): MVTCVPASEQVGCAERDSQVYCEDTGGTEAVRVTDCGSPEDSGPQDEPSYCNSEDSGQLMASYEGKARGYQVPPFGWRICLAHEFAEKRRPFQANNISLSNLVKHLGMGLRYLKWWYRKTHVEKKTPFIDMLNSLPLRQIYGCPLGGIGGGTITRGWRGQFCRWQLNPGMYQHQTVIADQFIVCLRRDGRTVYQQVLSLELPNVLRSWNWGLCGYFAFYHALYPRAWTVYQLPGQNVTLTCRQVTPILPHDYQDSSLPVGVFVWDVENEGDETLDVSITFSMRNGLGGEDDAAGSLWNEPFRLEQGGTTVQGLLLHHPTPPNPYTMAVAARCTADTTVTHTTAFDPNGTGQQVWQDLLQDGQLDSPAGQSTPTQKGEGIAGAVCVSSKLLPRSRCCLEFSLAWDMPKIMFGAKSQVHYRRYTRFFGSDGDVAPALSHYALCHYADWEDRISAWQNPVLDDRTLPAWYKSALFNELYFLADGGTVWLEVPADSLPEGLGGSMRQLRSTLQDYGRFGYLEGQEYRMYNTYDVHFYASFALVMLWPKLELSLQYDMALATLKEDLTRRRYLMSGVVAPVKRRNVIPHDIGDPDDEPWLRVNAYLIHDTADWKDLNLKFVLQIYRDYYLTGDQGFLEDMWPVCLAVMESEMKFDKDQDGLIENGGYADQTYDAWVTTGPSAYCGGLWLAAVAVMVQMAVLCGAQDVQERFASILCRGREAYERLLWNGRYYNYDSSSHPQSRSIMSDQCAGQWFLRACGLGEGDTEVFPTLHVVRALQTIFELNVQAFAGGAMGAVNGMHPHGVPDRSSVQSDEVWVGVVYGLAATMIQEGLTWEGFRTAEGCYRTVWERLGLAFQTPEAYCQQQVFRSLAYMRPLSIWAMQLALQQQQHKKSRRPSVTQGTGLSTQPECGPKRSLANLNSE
Kind of assay: Inhibition of GBA2 activity in mouse tissue homogenate at 5 uM. In outline: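 Mouse tissue homogenates were used to separate nonlysosomal GBA2 from lysosomal GCase β-glucosidase activity. Compounds were screened at 50 and 5 μM with 3 mM substrate. Two independent experiments, each run in duplicate.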

Assay [2] has as its system T2, Lysosomal acid glucosylceramidase (Homo sapiens), P04062 [N409S].
T2 sequence (whole entry): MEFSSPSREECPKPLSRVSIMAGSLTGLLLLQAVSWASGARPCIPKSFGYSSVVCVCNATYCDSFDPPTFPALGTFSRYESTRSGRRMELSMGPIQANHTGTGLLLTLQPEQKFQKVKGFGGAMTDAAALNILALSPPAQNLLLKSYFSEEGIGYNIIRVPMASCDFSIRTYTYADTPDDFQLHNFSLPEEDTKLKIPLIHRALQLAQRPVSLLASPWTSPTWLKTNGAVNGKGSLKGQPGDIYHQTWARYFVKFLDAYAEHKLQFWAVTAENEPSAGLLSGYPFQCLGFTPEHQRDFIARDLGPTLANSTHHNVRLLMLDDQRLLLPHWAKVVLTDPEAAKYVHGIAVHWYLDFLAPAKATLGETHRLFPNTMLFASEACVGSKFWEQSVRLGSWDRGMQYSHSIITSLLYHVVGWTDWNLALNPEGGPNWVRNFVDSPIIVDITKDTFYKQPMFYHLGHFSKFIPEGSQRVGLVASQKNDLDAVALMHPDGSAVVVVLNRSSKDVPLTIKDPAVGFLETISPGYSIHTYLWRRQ
Description: Agonist activity at glucosylceramidase N370S mutant in lymphoblast obtained from Gaucher disease patient using 4-methylumbelliferyl-beta-D-glucopyranoside as substrate preincubated at 1 nM for 3 days measured 2 hrs post substrate addition by fluorescence assay relative to untreated control. The assay is classed as functional. The procedure, abridged: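 Patient-derived N370S homozygous lymphoblasts (RPMI-1640, 15% FBS, 37 °C, 5% CO2; passages 5–16) seeded at 2 × 10^5 cells/well, exposed to compound for 3 days. Cells washed in PBS and lysed in water by sonication. Homogenate incubated with 6 mM 4-MU-β-glucoside in 0.1 M citrate phosphate pH 5.2 with 0.25% taurocholate and 0.1% Triton X-100, 37 °C, 2 h. Fluorescence read at 355/460 nm; activity normalized to untreated cells; triplicate.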

The nature of assay [3]: Agonist activity at glucosylceramidase […] mutant in lymphoblast obtained from Gaucher disease patient using 4-methylumbelliferyl-beta-D-glucopyranoside as substrate preincubated at 1 uM for 3 days measured 2 hrs post substrate addition by fluorescence assay relative to untreated control. Format: functional, Homo sapiens. The procedure, abridged:
(§1)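 Homozygous L444P GD type 2 patient-derived lymphoblasts (GM08752) in RPMI-1640 with 15% FBS, seeded at 2 × 10^5 cells/well and exposed to compound for 3 days. Cells were washed with PBS and sonicated in water. Homogenate was assayed with 6 mM 4-methylumbelliferyl-β-D-glucopyranoside in 0.1 M citrate phosphate, pH 5.2, with 0.25% taurocholate and 0.1% Triton X-100, for 2 h at 37 °C. Fluorescence read at 355/460 nm, normalized to untreated cells, triplicate.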

For assay [4], the target named is T3, Lysosomal acid glucosylceramidase (Homo sapiens, UniProt P04062).
T3 sequence (P04062 whole entry): T2 sequence (whole entry) with S409N
Description: Inhibition of lysosomal beta-glucosidase in human fibroblast using 4-methylumbelliferyl-beta-D-glucopyranoside as substrate preincubated for 24 hrs before substrate addition measured after 2 hrs by fluorometry. The procedure, abridged:
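Wild-type human fibroblasts (DMEM, 10% FBS; passages 14–30) plated overnight, then compound in fresh medium for 24 h at 37 °C, 5% CO2. Intact washed monolayers given PBS plus 200 mM acetate pH 4.0 and 5 mM 4-MU-β-glucoside, 37 °C for 2 h. Stopped by lysis in glycine/NaOH pH 10.6. Fluorescence at 355/460 nm; triplicate.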

Assay [5] is described as follows: Agonist activity at glucosylceramidase […] mutant in lymphoblast obtained from Gaucher disease patient using 4-methylumbelliferyl-beta-D-glucopyranoside as substrate preincubated at 50 nM for 3 days measured 2 hrs post substrate addition by fluorescence assay relative to untreated control. The assay is classed as functional, Homo sapiens. The procedure, abridged:
as §1

Positions count from the first letter of the chain named.

Data on 5 compounds can be found in ChEMBL document CHEMBL2163314, “Potent aminocyclitol glucocerebrosidase inhibitors are subnanomolar pharmacological chaperones for treating gaucher disease” (J Med Chem, 2012).

In the case of `CCCCCCCCCN[C@@H]1[C@H](O)[C@@H](O)[C@H](O)[C@@H](O)[C@@H]1O`, the inhibition (in general, the percentage by which the read-out fell short of the control) in assay [1] was determined as 69%.

As for `CCCCCCCCCN[C@H]1[C@H](O)[C@@H](O)[C@H](O)[C@@H](O)[C@@H]1OCCCCCCCCC.Cl`, the inhibition in assay [2] came to 90%.

In the case of `CCCCCCCCCN[C@H]1[C@H](O)[C@@H](O)[C@H](O)[C@@H](O)[C@@H]1OC.Cl`, the “fold change (FC)” value in assay [3] was found to be 1.5.

Take `CCCCCCCCCN[C@H]1[C@H](O)[C@@H](O)[C@H](O)[C@@H](O)[C@H]1OCCCCCCCCC.Cl`: the fold change (FC) in assay [2] was found to be 1.9. In addition, the IC50 (usually the point on the concentration scale where inhibition reaches its midpoint) in assay [4] worked out at 4.3 nM.

On to `CCCCCCCCCN[C@H]1[C@H](O)[C@@H](O)[C@H](O)[C@@H](O)[C@H]1OC.Cl`, for which the “fold change (FC)” value in assay [5] is recorded as 1.4.
